We go through five molecules from ChEMBL document CHEMBL4261586, “Conjugation of a 5-nitrofuran-2-oyl moiety to aminoalkylimidazoles produces non-toxic nitrofurans that are efficacious in vitro and in vivo against multidrug-resistant Mycobacterium tuberculosis” (Eur J Med Chem, 2018).

Format in all cases: functional
For assay [1], the system named is Mycobacterium tuberculosis. Briefly: Antimycobacterial activity against multidrug-resistant Mycobacterium tuberculosis 5023 harboring rpoB S531L/katG S315T mutation mutation after 7 days by resazurin microtitre plate assay. In a few lines:
(§1)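 REMA in Middlebrook 7H9 with OADC. Three-week culture vortexed with glass beads, adjusted to 1.0 McFarland (about 3×10⁸ bacteria/mL) and diluted 20-fold. Final concentrations 1.6–200 via 2-fold dilutions; growth control plus 1% ([…] diluted) control. 7 days at 35 °C, then 0.01% resazurin for 18 h; fluorescence ex 520/em 590 nm. MIC taken where fluorescence plateaued or matched the 1% control (t-test).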

Assay [2] concerns Mycobacterium tuberculosis. Kind of assay: Antimycobacterial activity against multidrug-resistant Mycobacterium tuberculosis 2712 harboring rpoB S531L/katG I335V/ahpC T10 mutation after 7 days by resazurin microtitre plate assay. The essentials: as §1
(In general: Resazurin is reduced to fluorescent resorufin, in cell work by metabolically active cells.)

The subject of assay [3] is Mycobacterium tuberculosis. Briefly: Antimycobacterial activity against multidrug-resistant Mycobacterium tuberculosis 7106 harboring rpoB S531L/katG S315T mutation after 7 days by resazurin microtitre plate assay. In a few lines:
as §1

Assay [4] deals with Mycobacterium tuberculosis. Kind of assay: Antitubercular activity against multidrug-resistant Mycobacterium tuberculosis 2712 infected in C57BL/6 mouse assessed as tubercular foci index at 28 mg/kg, po administered via gavage over 42 days (excluding weekends) cotreated with prothionamide, levofloxacin and p-aminosalicylic acid (reference value: 3.46 +/- 0.09).
Assay [5] relates to Mycobacterium tuberculosis. Kind of assay: Antitubercular activity against multidrug-resistant Mycobacterium tuberculosis 2712 infected in C57BL/6 mouse assessed as lung mass index at 28 mg/kg, po administered via gavage over 42 days (excluding weekends) cotreated with prothionamide, levofloxacin and p-aminosalicylic acid (reference value: 1.81 +/- 0.12).
The test system of assay [6] is Mycobacterium tuberculosis. Briefly: Antitubercular activity against multidrug-resistant Mycobacterium tuberculosis 2712 infected in C57BL/6 mouse assessed as colony forming units per lung mass units at 28 mg/kg, po administered via gavage over 42 days (excluding weekends) cotreated with prothionamide, levofloxacin and p-aminosalicylic acid (reference value: 85.7 +/- 5.3 x 10^3).

In brackets after ≈: the same amount, converted by molar mass.

Regarding `Cc1cnc(CC2CCN(C(=O)c3ccc([N+](=O)[O-])o3)C2)n1CC1CC1` (stereo not drawn), the results for the MIC in assay [1], in assay [2] and in assay [3] were 6.2 µg/mL (≈ 17.3 µM), 1.6 µg/mL (≈ 4.46 µM) and 12.5 µg/mL (≈ 34.9 µM), respectively.

For the molecule `Cc1cnc(CCNC(=O)c2ccc([N+](=O)[O-])o2)n1C1CCC1`, the MIC in assay [1], in assay [2] and in assay [3] was 12.5 µg/mL (≈ 39.3 µM) throughout.

Consider `Cc1cnc(-c2ccccc2)n1CC1CCN(C(=O)c2ccc([N+](=O)[O-])o2)C1` (stereo not drawn), for which the results for the MIC in assay [1], in assay [2] and in assay [3] were 6.2 µg/mL (≈ 16.3 µM), 3.1 µg/mL (≈ 8.15 µM) and 6.2 µg/mL (≈ 16.3 µM), respectively.

As to `CCCn1c(C)cnc1C1CN(C(=O)c2ccc([N+](=O)[O-])o2)C1`, the Activity_index in assay [4] turned out to be 2.54; in assay [5], 1.15. Also, the Activity in assay [6] is listed as 10.6 ×10³ CFU. The MIC in assay [1] came to 3.1 µg/mL (≈ 9.74 µM); in assay [2], 0.8 µg/mL (≈ 2.51 µM); in assay [3] it was 3.1 µg/mL (≈ 9.74 µM).

Take `Cc1cnc(C)n1C1CCN(C(=O)c2ccc([N+](=O)[O-])o2)C1` (stereo not drawn): the MIC was 25 µg/mL (≈ 82.2 µM) in assay [1], 25 µg/mL (≈ 82.2 µM) in assay [2] and 12.5 µg/mL (≈ 41.1 µM) in assay [3].

As usually defined, the MIC is the least concentration at which growth counts as inhibited. Read a low MIC as greater potency.
